Compounds with a hit are over-represented: about 2.3% of the library has one in this group of screens.
TRPC6 inh = mouse TRPC6 channel inhibitors, primary screen, cell-based, HEK293, membrane potential dye. ACh-evoked depolarization; active compounds read low. AID 2553, 2010. actives 1.1% (n = 310,000). B-score at 10 µM. Short transient receptor potential channel 6 (Mus musculus), Q61143;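 active means B-score under library mean minus 3 SD, initial fluorescence not abnormally high, positive integrated signal ratio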;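 further: B-score derived from integrated fluorescence ratio over the kinetic read; more negative B-score means stronger inhibition of depolarization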
TRPC4 PAM = positive allosteric modulators of TRPC4, primary screen, cell-based, mouse TRPC4beta, HEK293 mu-opioid, Fluo-4 calcium; DAMGO EC20, Fluo-4 Ca2+ flux; active compounds read high; B-score at 10 µM; actives 0.42% (n = 310,000); AID 2227, 2009;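 active means B-score of calcium response area above 5 SD of library B-scores, with initial fluorescence ratio within 5 SD of library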
CR mimetic SO = reduction of superoxide in aged yeast, primary screen, HTS; S. cerevisiae aged cells, superoxide DHE fluorescence; active compounds read low; superoxide response (% of plate mean), % at 10 µM; actives 0.18% (n = 330,000); AID 2690, 2010;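 active means superoxide response under a set limit, about three screen SD below normal, cut at about 65% in these data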;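 further: yeast aged for seven days with compound at 30 °C before DHE staining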
TRPC6 act = mouse TRPC6 channel activators, primary screen, cell-based, HEK293, membrane potential dye; HEK293-TRPC6 membrane potential dye fluorescence; active compounds read high; B-score at 10 µM; actives 0.13% (n = 310,000); Short transient receptor potential channel 6 (Mus musculus), Q61143; AID 2550, 2010;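 active means B-score of the integrated fluorescence ratio above library mean plus 3 SD, and starting fluorescence ratio within library mean plus 5 SD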;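 further: higher score means more depolarization so channel activation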
TRPC4 agonist = activators of mouse TRPC4 channel, primary screen, Fluo4 calcium, HEK293 TRPC4beta/mu-opioid cells | Short transient receptor potential channel 4 (Mus musculus), Q9QUQ5 | Fluo4 calcium fluorescence; active compounds read high | B-score at 10 µM | actives 0.49% (n = 310,000) | AID 2237, 2010;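 active means B-score above 5 SD of library B-scores, and initial fluorescence ratio not above library mean plus 5 SD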;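 further: positive B-score marks a calcium rise read as TRPC4 activation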
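Assay system: HEK293 stable line with TRPC4beta plus mu-opioid receptor. Times: dye 45 min RT, read 110 s. Measured by: kinetic Fluo4 calcium fluorescence. Measure: B score of integrated ratio. Controls: assay buffer as low control, maximal DAMGO as high control.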
TRPC4 block = inhibitors of mouse TRPC4 channel, primary screen, Fluo4 calcium, HEK293 TRPC4beta/mu-opioid cells; Short transient receptor potential channel 4 (Mus musculus), Q9QUQ5; DAMGO-evoked Fluo4 calcium flux; active compounds read low; B-score at 10 µM; actives 0.39% (n = 300,000); AID 2247, 2010;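 active means B-score over 3 SD under the library average, no early fluorescence shift, positive overall ratio signal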
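test system = HEK293 cells with stable TRPC4beta plus mu-opioid receptor expression | detection = Fluo4 Ca2+ flux fluorescence | read-out = integrated fluorescence ratio relative to baseline, converted to per-well B score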
TRPC4 spec 2 = second check of whether TRPC6 inhibitors also affect mouse TRPC4; shares compounds with TRPC6 inh; HEK293 TRPC4/MOR, membrane potential dye fluorescence; channel activated by saturating DAMGO dose; inhibition, % at 10 µM; actives 42% (n = 920);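 active means compounds whose fluorescence signal differed from control wells by over 3 SD, either direction, in both duplicate plates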
TRPC4 spec = mouse TRPC4 modulation by TRPC6 hits, confirmation, selectivity assay for TRPC6 inhibitor project, cell-based, HEK293 TRPC4/mu-opioid, membrane potential dye; membrane potential fluorescence; actives 61% (n = 920); activity change, negative = inhibition, % at 10 µM; shares compounds with TRPC6 inh; AID 2777, 2010;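 active means rise or fall in signal beyond 3 SD of buffer-only wells in both replicate plates, either sign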;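 further: integrated kinetic ratio of fluorescence range over baseline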
HEK293 MPD ctr 2-1 = nonspecific membrane potential effects, parental HEK293, confirmation, counter-screen for TRPC6 inhibitor project, cell-based, second counter screen; parental HEK293 membrane potential dye fluorescence; maximal acetylcholine challenge after compound addition; actives 31% (n = 920); AID 2779, 2010; signal change vs control, % at 10 µM; shares compounds with TRPC6 inh;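 active means membrane potential signal moving either way by over 3 SD of the maximum-effect control, in both duplicate plates, meaning non-specific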
HEK293 MPD ctr-1 = membrane potential modulation in parental HEK293, confirmation, counter-screen for TRPC6 inhibitor project, cell-based. shares compounds with TRPC6 inh. parental HEK293 membrane potential dye fluorescence. membrane potential signal change, % at 10 µM. actives 60% (n = 920). AID 2780, 2010;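 active means membrane potential signal shifting up or down by more than 3 SD of buffer-only wells, on both duplicate plates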
HEK293 MPD ctr-2 = parental HEK293 membrane potential modulation, confirmation, counter-screen for TRPC6 modulator project, cell-based | membrane potential dye fluorescence | actives 51% (n = 2,400) | membrane potential signal change, % at 10 µM | AID 488924, 2010 | shares compounds with TRPC6 inh;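 active means membrane potential signal moves up or down beyond 5 SD from buffer-only wells, on both duplicate plates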
HEK293 MPD ctr 2-2 = parental HEK293 nonspecific activity of TRPC6 modulators, second screen; shares compounds with TRPC6 inh; actives 14% (n = 2,400); inhibition, % at 10 µM; membrane potential dye fluorescence; after compound, maximal acetylcholine stimulation;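 active means membrane potential signal drops by more than 5 SD from the mean control signal, in both duplicate plates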
TRPC4 ctr mod = TRPC4 modulation by TRPC6 hit compounds, confirmation, selectivity assay for TRPC6 modulator project, cell-based, HEK293 TRPC4/mu-opioid, membrane potential dye, mouse; membrane potential fluorescence; actives 69% (n = 2,400); percent change from control (negative = decrease, positive = increase), % at 10 µM; shares compounds with TRPC6 inh;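 active means membrane potential signal moved up or down beyond 5 SD of buffer control wells, in both duplicate plates, actives on both sides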
TRPC4 ctr inh 2 = mouse TRPC4 off-target activity of TRPC6 modulators, second screen; shares compounds with TRPC6 inh; HEK293 TRPC4/mu-opioid, membrane potential dye fluorescence; stimulated with maximal-effect DAMGO; inhibition, % at 10 µM; actives 55% (n = 2,400);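 active means drop in membrane potential signal beyond 5 SD of the control wells in both duplicate plates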;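 further: TRPC4 counter screen for TRPC6 hits run under conditions tuned for TRPC6 not TRPC4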
TRPC6 inh conf = mouse TRPC6 channel inhibitors, confirmation, HEK293 cells, membrane potential dye, duplicate; ACh-evoked depolarization; inhibition, % at 10 µM; actives 43% (n = 3,300); shares compounds with TRPC6 inh;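 active means fluorescence ratio falls more than 5 SD below the full-stimulation control mean, in both duplicate runs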;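 further: integrated fluorescence ratio of peak minus minimum over baseline after agonist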
TRPC6 act conf = mouse TRPC6 channel activators, confirmation, HEK293 cells, membrane potential dye, duplicate; shares compounds with TRPC6 inh; HEK293-TRPC6 membrane potential dye fluorescence, FDSS; activation, % at 10 µM; actives 11% (n = 2,800);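 active means ratio signal rise beyond 5 SD above unstimulated control wells' mean, seen in both duplicate runs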
Large screens that a line does not name were inactive (follow-up assays come after a bar, where shown).

Cc1ccc(C(=O)N(CCCN(C)C)c2nc3ccc(Cl)cc3s2)cc1C	none
CC(=Nc1ccccc1)c1sc2ccccc2c1O	TRPC6 act 13 | HEK293 MPD ctr-2 395% | HEK293 MPD ctr 2-2 inactive | TRPC4 ctr mod 56% | TRPC4 ctr inh 2 inactive | TRPC6 inh conf inactive | TRPC6 act conf 116%
CCc1nc(-c2ccc(OC)c(OC)c2)cc2cc(OC)c(OC)cc12	none
Cc1c(N/C=C(\Cl)C(=O)C(F)(F)F)c(=O)n(-c2ccccc2)n1C	none
Cc1nc(N)nc(N)c1CCCc1ccc(Cl)c(Cl)c1	TRPC6 inh -5.7 | HEK293 MPD ctr-2 inactive | HEK293 MPD ctr 2-2 inactive | TRPC4 ctr mod inactive | TRPC4 ctr inh 2 50% | TRPC6 inh conf 40% | TRPC6 act conf inactive
COC(=O)C1=C(C)N(c2ccc(F)cc2)/C(=C/c2ccc(O)cc2)C1=O	none
Cc1ccc(S(=O)(=O)/C(C#N)=C/c2c(N3CCOCC3)nc3c(C)cccn3c2=O)cc1	TRPC6 inh -5.9 | HEK293 MPD ctr-2 inactive | HEK293 MPD ctr 2-2 inactive | TRPC4 ctr mod -10% | TRPC4 ctr inh 2 inactive | TRPC6 inh conf inactive | TRPC6 act conf inactive
COc1ccc(NC(=O)Nc2nc(C)cc(C)n2)c(OC)c1	TRPC6 inh -5.37 | HEK293 MPD ctr-2 -75.0% | HEK293 MPD ctr 2-2 inactive | TRPC4 ctr mod -15.0% | TRPC4 ctr inh 2 inactive | TRPC6 inh conf inactive | TRPC6 act conf inactive
Cc1cc(C)cc(N(CC(=O)NCc2ccccc2Cl)S(=O)(=O)c2c(C)[nH]c(=O)[nH]c2=O)c1	none
CN(C)CC#CCC(O)(c1ccccc1)C1CCCCC1 (stereo not given)	TRPC6 inh -6.5 | HEK293 MPD ctr-2 inactive | HEK293 MPD ctr 2-2 105% | TRPC4 ctr mod 20% | TRPC4 ctr inh 2 36% | TRPC6 inh conf 78% | TRPC6 act conf inactive
COc1ccc(CC(=O)NCc2n[nH]c(=S)n2-c2ccc(Br)cc2)cc1	none
CC(C)C[C@H](NS(=O)(=O)c1ccc(Br)cc1)C(=O)O	none
O=Cc1cccn1-c1ncc(Br)cn1	none
O=C1c2ccccc2C(=O)c2c(NCCCN(CCO)CCO)cccc21	TRPC6 inh -13 (no result: CR mimetic SO) | HEK293 MPD ctr-2 -304% | HEK293 MPD ctr 2-2 90% | TRPC4 ctr mod -49% | TRPC4 ctr inh 2 80% | TRPC6 inh conf 76% | TRPC6 act conf inactive
O=S(=O)(c1ccc(Cl)cc1)N1CCN(C(=S)Nc2ccccc2F)CC1	none
C/C(CC(=O)N(C(C)C)C(C)C)=N\NC(=O)COc1ccc(Br)cc1Br	none
COc1ccc2nc(C)cc(N3CCN(c4ccccc4)CC3)c2c1	TRPC6 inh -5.11 | HEK293 MPD ctr-2 -174.5% | HEK293 MPD ctr 2-2 inactive | TRPC4 ctr mod -41.0% | TRPC4 ctr inh 2 68.5% | TRPC6 inh conf inactive | TRPC6 act conf inactive
COc1ccc(OCC(=O)N2CCN(C(=O)c3ccc(F)cc3)CC2)cc1	none
Cc1ccc(S(=O)(=O)N2CCC(Oc3cccc(C(F)(F)F)c3)CC2)cc1	TRPC6 inh -7.3 | TRPC4 spec 2 inactive | TRPC4 spec inactive | HEK293 MPD ctr 2-1 inactive | HEK293 MPD ctr-1 inactive | TRPC6 inh conf inactive
CCc1ccc(S(=O)(=O)Nc2ccc(O)c3c(=O)cc(-c4ccccc4Cl)oc23)cc1	none
COc1ccc(Nc2c3c(nc4ccccc24)CCC3)cc1	TRPC6 inh -5.24, TRPC4 block -7 | HEK293 MPD ctr-2 157.0% | HEK293 MPD ctr 2-2 inactive | TRPC4 ctr mod 24.5% | TRPC4 ctr inh 2 36.0% | TRPC6 inh conf inactive
COn1c(-c2ccccc2)nc2ncccc21	none
CC(C)Sc1nc2c(c(=O)[nH]c(=O)n2C)n1Cc1ccc(Cl)cc1	none

Screening data deposited in PubChem BioAssay by several laboratories.
